The subject of data set [1] is Plasmodium cynomolgi. Kind of data set: Cures in Plasmodium cynomolgi infected Rhesus monkeys (Macaca mulatta) on 0.316 mg/kg/day after 7 days; cured 2 of 4. It is filed as functional.
Data set [2] deals with Plasmodium cynomolgi. Kind of data set: Cures in Plasmodium cynomolgi infected Rhesus monkeys (Macaca mulatta) on 1 mg/kg/day after 7 days; cured 2 of 2. It is filed as functional.
In data set [3] the test system is Plasmodium cynomolgi. Kind of data set: Cures in Plasmodium cynomolgi infected Rhesus monkeys (Macaca mulatta) on 10.0 mg/kg/day after 7 days. It is filed as functional, organism-based.
For data set [4], the system named is Mus musculus. Kind of data set: Suppressive blood schizonticidal antimalarial activity evaluated in the trophozoite-induced Plasmodium berghei infection in mice (Mus musculus) at a dose 160 mg/kg given as no. of toxic deaths. The format is functional. Summed up:
(§1)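 Rane Laboratory mouse test with blood-induced P. berghei infection, five mice per group. Toxic deaths are deaths occurring before the 6th day postinfection.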

Data set [5] relates to Plasmodium berghei. The data set can be described thus: Suppressive blood schizonticidal antimalarial activity evaluated in the trophozoite-induced Plasmodium berghei infection in mice (Mus musculus) at a dose 640 mg/kg given as number of toxic deaths. The note with it: in vivo. Set-up: dose 640 mg/kg. The format is toxicity, organism-based. Summed up: as §1
The test system of data set [6] is Mus musculus. The data set can be described thus: Suppressive blood schizonticidal antimalarial activity evaluated in the trophozoite-induced Plasmodium berghei infection in mice (Mus musculus) at a dose 80 mg/kg given as no. of toxic deaths. It is filed as functional. Summed up: as §1
For data set [7], the system named is Plasmodium berghei. The data set can be described thus: Blood schizonticidal antimalarial activity in the trophozoite-induced Plasmodium berghei infection in mice (Mus musculus) at 20 mg/kg. It is filed as functional. The arrangement: unit not given beside the values. Summed up:
(§2)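 Run at the Rane Laboratory in mice infected with blood-induced P. berghei, five animals per group. Activity is the increase in mean survival time over untreated infected controls. A compound counts as active when treated-group MST is more than twice the control MST. Cures are mice surviving at 60 days postinfection.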

In data set [8] the test system is Mus musculus. The data set can be described thus: Suppressive blood schizonticidal antimalarial activity evaluated in the trophozoite-induced Plasmodium berghei infection in mice (Mus musculus) at a dose 10 mg/kg. It is filed as functional. Summed up:
as §2

Data set [9] relates to Mus musculus. Kind of data set: Suppressive blood schizonticidal antimalarial activity evaluated in the trophozoite-induced Plasmodium berghei infection in mice (Mus musculus) at a dose 40 mg/kg. The format is functional. The arrangement: unit not given beside the values. Summed up: as §2
Data set [10] has as its system Plasmodium cynomolgi. Kind of data set: Cures in Plasmodium cynomolgi infected Rhesus monkeys (Macaca mulatta) on 0.316 mg/kg/day after 7 days; cured 0 of 3. It is filed as functional.
The subject of data set [11] is Plasmodium cynomolgi. Kind of data set: Cures in Plasmodium cynomolgi infected Rhesus monkeys (Macaca mulatta) on 0.1 mg/kg/day after 7 days; cured 1 of 2. The format is functional.
Data set [12] deals with Mus musculus. Kind of data set: Suppressive blood schizonticidal antimalarial activity evaluated in the trophozoite-induced Plasmodium berghei infection in mice (Mus musculus) at a dose 160 mg/kg given as no. of cures. It is filed as functional. Summed up: (§3)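 Run at the Rane Laboratory with blood-induced P. berghei infections in mice, five animals per group. A cure is a mouse surviving to 60 days postinfection. Deaths before day 6 are recorded separately as toxic deaths. Activity is scored from the increase in mean survival time over untreated controls, and counts as active when treated MST is more than twice control MST.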

Data set [13] has as its system Mus musculus. Kind of data set: Suppressive blood schizonticidal antimalarial activity evaluated in the trophozoite-induced Plasmodium berghei infection in mice (Mus musculus) at a dose 320 mg/kg given as no. of toxic deaths. The format is functional. Put shortly:
as §1

Data set [14] relates to Mus musculus. Kind of data set: Suppressive blood schizonticidal antimalarial activity evaluated in the trophozoite-induced Plasmodium berghei infection in mice (Mus musculus) at a dose 80 mg/kg. It is filed as functional. The arrangement: unit not given beside the values. Put shortly: as §2
Data set [15] concerns Plasmodium cynomolgi. Kind of data set: Cures in Plasmodium cynomolgi infected Rhesus monkeys (Macaca mulatta) on 0.316 mg/kg/day after 7 days; cured 0 of 2. The format is functional.
Data set [16] deals with Plasmodium cynomolgi. The data set can be described thus: Radical curative antimalarial activity against Plasmodium cynomolgi in Rhesus monkeys (Macaca mulatta) at 1 mg/kg/day over 7 days; cured 1 of 2. The format is functional.
In data set [17] the test system is Plasmodium cynomolgi. The data set can be described thus: Cures in Plasmodium cynomolgi infected Rhesus monkeys (Macaca mulatta) on 0.1 mg/kg/day after 7 days (x7); cured 0 of 2. It is filed as functional.
For data set [18], the system named is Plasmodium cynomolgi. Kind of data set: Cures in Plasmodium cynomolgi infected Rhesus monkeys (Macaca mulatta) on 0.125 mg/kg/day dose. It is filed as functional.
Data set [19] relates to Plasmodium cynomolgi. Kind of data set: Cures in Plasmodium cynomolgi infected Rhesus monkeys (Macaca mulatta) on 0.25 mg/kg/day dose. The format is functional.
Data set [20] concerns Plasmodium cynomolgi. Kind of data set: Cures in Plasmodium cynomolgi infected Rhesus monkeys (Macaca mulatta) on 0.5 mg/kg/day. It is filed as functional.
Data set [21] concerns Plasmodium cynomolgi. The data set can be described thus: Cures in Plasmodium cynomolgi infected Rhesus monkeys (Macaca mulatta) on 0.316 mg/kg/day after 7 days; cures 2 of 2. The format is functional.
Data set [22] relates to Plasmodium cynomolgi. Kind of data set: Cures in Plasmodium cynomolgi infected Rhesus monkeys (Macaca mulatta) on 1 mg/kg/day after 7 days; cured 1 of 1. The format is functional.
The test system of data set [23] is Plasmodium cynomolgi. The data set can be described thus: Cures in Plasmodium cynomolgi infected Rhesus monkeys (Macaca mulatta) on 0.1 mg/kg/day after 7 days; cured 1 of 3. It is filed as functional.
The subject of data set [24] is Mus musculus. Kind of data set: Suppressive blood schizonticidal antimalarial activity evaluated in the trophozoite-induced Plasmodium berghei infection in mice (Mus musculus) at a dose 10 mg/kg given as no. of cures. It is filed as functional. Summed up: as §3
Data set [25] has as its system Mus musculus. The data set can be described thus: Suppressive blood schizonticidal antimalarial activity evaluated in the trophozoite-induced Plasmodium berghei infection in mice (Mus musculus) at a dose 20 mg/kg given as no. of cures. It is filed as functional. Summed up: as §3
The test system of data set [26] is Plasmodium berghei. Kind of data set: Blood schizonticidal activity in trophozoite-induced Plasmodium berghei infected mice (Mus musculus) at 40 mg/kg; numbers cured. The format is functional. Put shortly: as §3
Data set [27] relates to Mus musculus. Kind of data set: Suppressive blood schizonticidal antimalarial activity evaluated in the trophozoite-induced Plasmodium berghei infection in mice (Mus musculus) at a dose 2.5 mg/kg. It is filed as functional. Summed up:
as §2

Data set [28] has as its system Mus musculus. The data set can be described thus: Suppressive blood schizonticidal antimalarial activity evaluated in the trophozoite-induced Plasmodium berghei infection in mice (Mus musculus) at a dose 5 mg/kg. It is filed as functional. The arrangement: unit not given beside the values. Put shortly: as §2

Turning to `CCCCOc1c(OC)cc(NC(C)CCCN)c2ncccc12` (stereo not drawn), the Cures/no. of animals in the data set with Plasmodium cynomolgi [1] was 2; in the data set on Plasmodium cynomolgi [2] it was 2; in the data set on Plasmodium cynomolgi [3] it was “Toxic”. The Toxic deaths in the data set on Mus musculus [4] stood at 3; with Plasmodium berghei [5], 5; in the data set with Mus musculus [6], 2. Besides, the “Delta MST” value with Plasmodium berghei [7] is recorded as 6.5; in the data set with Mus musculus [8], 4.1; with Mus musculus [9], 6.7.
`COc1cc(NC(C)CCCN)c2nccc(C)c2c1OCCCCCCCCOc1ccccc1` (stereo not drawn): the Cures/no. of animals in the data set with Plasmodium cynomolgi [10] worked out at 0; in the data set with Plasmodium cynomolgi [2] it was 2; in the data set with Plasmodium cynomolgi [11], 1. In addition, in the data set on Mus musculus [12], the Cures worked out at 3. Also, the results for the Toxic deaths with Mus musculus [13] and with Plasmodium berghei [5] were 2 and 1, respectively. Besides, the “Delta MST” value is on record as 3 with Plasmodium berghei [7], 0.6 in the data set on Mus musculus [8], 9.4 in the data set on Mus musculus [9] and 4.4 in the data set on Mus musculus [14].
Regarding `COc1cc(NC(C)CCCN)c2ncccc2c1` (stereo not drawn) [PRIMAQUINE], the Cures/no. of animals in the data set with Plasmodium cynomolgi [15] was 0; in the data set on Plasmodium cynomolgi [16], 1; in the data set with Plasmodium cynomolgi [17] it was 0. In addition, the Toxic deaths in the data set on Mus musculus [4] amounted to 2; with Mus musculus [13], 5; in the data set on Plasmodium berghei [5], 5. For the same compound, the “Delta MST” value in the data set on Plasmodium berghei [7] is reported as 4; in the data set on Mus musculus [9], 5; with Mus musculus [14], 9.4.
`COc1cc(NC(C)CCCN)c2ncc(C)cc2c1` (stereo not drawn): the Cures/no. of animals with Plasmodium cynomolgi [15] came to 0; in the data set with Plasmodium cynomolgi [16], 2; in the data set on Plasmodium cynomolgi [17], 0. The Toxic deaths in the data set on Mus musculus [4] was found to be 2; in the data set with Mus musculus [13], 5; in the data set with Plasmodium berghei [5], 5; in the data set on Mus musculus [6], 1. Besides, the “Delta MST” value in the data set with Plasmodium berghei [7] worked out at 5.7; in the data set with Mus musculus [9], 7.5.
With `COc1cc(NC(C)CCCN)c2nccc(C)c2c1OC` (stereo not drawn), the figures for the Cures in the data set on Plasmodium cynomolgi [18], with Plasmodium cynomolgi [19] and in the data set on Plasmodium cynomolgi [20] were 11, 3 and 1, respectively. Moreover, the values for the Toxic deaths with Mus musculus [4], in the data set on Mus musculus [13] and with Plasmodium berghei [5] were 1, 4 and 5, respectively. Besides, the “Delta MST” value was found to be 5.7 in the data set on Plasmodium berghei [7], 7.1 in the data set on Mus musculus [9] and 8.9 with Mus musculus [14].
On to `CCCCOCCOc1c(OC)cc(NC(C)CCCN)c2nccc(C)c12` (stereo not drawn), for which the Cures/no. of animals with Plasmodium cynomolgi [21] was 2; in the data set on Plasmodium cynomolgi [22], 1; in the data set with Plasmodium cynomolgi [3], “Toxic”; with Plasmodium cynomolgi [23] it was 1. The Cures was found to be 3 in the data set on Mus musculus [24], 4 with Mus musculus [25] and 2 in the data set on Plasmodium berghei [26]. For the same compound, the Toxic deaths with Mus musculus [4] was 3; in the data set on Mus musculus [13], 4; in the data set on Mus musculus [6], 4. Further, the “Delta MST” value came to 3.3 in the data set with Mus musculus [27] and 4.3 in the data set on Mus musculus [28].

These data come from ChEMBL document CHEMBL1123779, “Modifications of primaquine as antimalarials. 4. 5-Alkoxy derivatives of primaquine” (J Med Chem, 1987).
